Assay outcomes (PubChem)
Rows were chosen to be rich in hits. Some 4.9% of all compounds tested hit in one or more screens of this group.
STAT1 blocker – STAT1 signaling inhibition | NIH 3T3 STAT1-luciferase reporter, IFN-gamma, luminescence | inhibition, % at 5.5 µM | 200,000 tested, 0.35% active | AID 920;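 active = inhibition above a set limit, the mean inhibition across all tested compounds plus 3 SD, cut at about 34% in these data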
STAT1 activator – increases IFN-gamma driven STAT1 reporter signal; NIH 3T3 STAT1-luciferase reporter, luminescence; 100% = IFN-gamma alone, no compound; activation (% of control), % at 5.5 µM; 200,000 tested, 2.6% active; AID 932;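 active = activation above the screen-wide mean activation plus 3 SD, cut at about 130% in these data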
STAT3 activator – activators of IL-6 induced STAT3 signaling; U3A cells, IL-6 STAT3-luciferase reporter, luminescence; 100% = signal with IL-6 EC80 alone; activation (% of control), % at 5.6 µM; 190,000 tested, 0.91% active; AID 871;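 active = activation above the screen-wide mean of compound activation plus 3 SD, cut at about 130% in these data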
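Material: human STAT1-deficient U3A cells with stable STAT3-luciferase reporter / Probe or stimulus: IL-6 stimulus at 33 ng/mL final / Schedule: 1 h compound pre-exposure, 6 h IL-6 stimulation, 37 °C / Technique: luminescence / Read-out basis: percent of IL-6-only median luminescence / Control set: IL-6-only high control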
APP 5'UTR act – APP 5'UTR luciferase reporter activation; AID 1276; SH-SY5Y APP 5'UTR luciferase reporter, luminescence; zero percent = DMSO vehicle wells; 190,000 tested, 1% active; activation, % at 2 µM;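 active = activation above a set limit, based on mean plus 3 SD of controls, cut at about 140% in these data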
STAT3 blocker – reduces IL-6 driven STAT3 reporter signal. U3A cells, IL-6 STAT3-luciferase reporter, luminescence; host cell line lacks STAT1. inhibition, % at 5.5 µM. 190,000 tested, 0.89% active. AID 862;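 active = inhibition above the mean inhibition across all screened compounds plus 3 SD, cut at about 44% in these data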
NF-kB expr up – raises NF-kB expression in human neuronal cells | 190,000 tested, 1.6% active | NF-kB reporter expression; hits give high values | AID 1239 | fold change at 12.5 µM; in the data active = fold change above about 3.3
Of the large screens only hits and unclear results are named; the others gave an inactive call.

COc1ccc2o/c(=N/NC(=O)c3cccs3)c(C(N)=O)cc2c1	STAT1 activator 138
CCNCCNC(=O)c1c(O)c2ccccc2n(CC)c1=O	none
COc1ccc(C(=O)N/N=C(/C)c2cccc(NC(=O)C(F)(F)F)c2)cc1	none
Cc1ccc(C)c(NC(=O)CCC(=O)NNC(=O)c2cccc([N+](=O)[O-])c2)c1	none
O=c1sc(N2CCN(c3ccccc3F)CC2)nc2ccsc12	STAT1 activator 139, NF-kB expr up 3.6
CCCN1C(=O)/C(=C\C=C2/Sc3ccccc3N2CC)SC1=S	none
CC(C)c1ccc(/C=C/C2=NNC(=O)CC2)cc1	STAT1 activator 136, APP 5'UTR act 165, NF-kB expr up 4.6
Oc1ccc(/C=C/c2cc(O)cc(O)c2)cc1	APP 5'UTR act 151, NF-kB expr up 23
NNC(=O)CN1CCCc2ccccc21	STAT1 activator 148.5
COc1ccc2oc(=O)c(C(=O)Nc3cccc(C)c3)cc2c1	STAT1 activator 138.5
Clc1ccccc1CSc1cc2c(nn1)-c1ccccc1CC2	NF-kB expr up 3.74
CCN(CC)c1ccc2cc(-c3nc(-c4ccc(OC)cc4)cs3)c(=O)oc2c1	none
CN(C)/C=C1\C(=O)N(c2ccc(Cl)cc2)CS1(=O)=O	none
Cc1ccc(-c2nc(C)c(C(=O)O)s2)cc1	STAT1 activator 135, APP 5'UTR act 143
Cc1ccc(N/C(N)=N/c2nc(C)cc(N3CCCCC3)n2)c(C)c1	STAT1 blocker 36
CCOC(=O)c1cnn(-c2ccccc2)c1-n1cccc1C(=O)C(=O)Nc1ccccc1C(F)(F)F	none
CCCn1c(C)cc(C(=O)CSc2nc3ccccc3c(=O)n2Cc2ccco2)c1C	none
COc1cccc(COc2ncnc3sccc23)c1	none
Cc1cccc(NC(=O)/C=C/c2cccs2)n1	STAT1 activator 149.3, APP 5'UTR act 169.6, NF-kB expr up 4.97
C/C(=N\NC(=O)c1nn(C)cc1Br)c1ccc(NC(=O)c2ccncc2)cc1	STAT1 activator 131
Cc1nnc(SCC(=O)c2cc(C)n(C3CC3)c2C)s1	STAT1 activator 136
C=CCNc1ncnc2c1[nH]c1ccc(C)cc12	STAT1 activator 139, APP 5'UTR act 179, NF-kB expr up 4.5
C=CCn1c(COc2ccccc2)nnc1SC(C)C(=O)N/N=C/c1cc(Cl)ccc1O (stereo not given)	NF-kB expr up 3.5
COc1ccc(C(=O)NNC(=S)Nc2ccccc2)cc1	STAT1 activator 129.6, APP 5'UTR act 141.4, NF-kB expr up 6.53
Cc1ccc(N2C(=O)C(NC(=O)c3ccccc3)(C(F)(F)F)C3=C2CC(C)(C)CC3=O)cc1 (stereo not given)	NF-kB expr up 13.8
Cc1ccc(-c2nnc(CSc3nc4cc5c(cc4cc3C)OCO5)o2)cc1	NF-kB expr up 4
CC(/C=C/c1ccccc1F)=N\NC(=O)C(C)C	none
O=C(Nc1ccncc1)Nc1ccccn1	none
S=C(Nc1ccccn1)Nc1ccccc1Cl	none
COc1ccc(C(=O)Nc2cccc(OC)c2)cc1	NF-kB expr up 5.79
CCN1C(=O)C(CC(=O)Nc2ccc(F)cc2)N(Cc2ccc3c(c2)OCO3)C1=S (stereo not given)	none
Cc1ccc2nc(NC(=O)c3ccc4ncsc4c3)sc2c1	STAT1 activator 147.4, APP 5'UTR act 172.2, NF-kB expr up 4.12
Fc1ccc(COc2cccc3cccnc23)cc1	STAT1 activator 129.0
CC(=O)c1ccc(Nc2ccc(-c3ccccc3F)nn2)cc1	STAT1 activator 141.6, APP 5'UTR act 145.7, NF-kB expr up 6.88
Cc1nc(N2CCCCC2)c2c(-c3cccs3)csc2n1	NF-kB expr up 7.8
Cc1ccc(C(=O)Cn2ncsc2=N)cc1	STAT1 activator 130.4
O=C1CC(/C=C/c2ccccn2)=Nc2ccccc2N1	none
Cc1cccc(NC(=O)CSC2=NN3CCCC(=O)N=C3S2)c1C	none (no result: STAT3 activator, STAT3 blocker)
O=C(Nc1cnc2sccn2c1=O)c1ccc(Cl)cc1Cl	STAT1 activator 132
COCCCNC(=S)Nc1cccc(S(=O)(=O)NC2=NCCC2)c1	none
CC(=O)Nc1ccc(Nc2ncnc3c2cnn3-c2cccc(C)c2)cc1	STAT1 activator 144
CCn1c(C)nc2cc(C(=O)N/N=C(\C)c3ccccc3O)ccc21	STAT1 activator 136.9
CN1C(=C2C(=O)OC(C)(C)OC2=O)Sc2ccccc21	STAT1 activator 130
COC(=O)Cc1ccc(NC(=O)c2ccccc2Cl)cc1	none
COc1cccc(C(=O)O/N=C(\N)c2ccc([N+](=O)[O-])cc2)c1OC	STAT1 activator 132 (no result: APP 5'UTR act)
CC(C)n1nc(C(=O)OCn2nnc3ccccc3c2=O)c2ccccc2c1=O	none
CNc1nc(-c2ccc([N+](=O)[O-])cc2)cs1	STAT1 activator 137
c1ccc(-c2cc(N3CCCCCC3)n[nH]2)cc1	STAT1 activator 130.1
Cn1c(CNC(=O)c2ccccc2F)nnc1SCCOc1ccccc1	none
O=[N+]([O-])c1cccn2cc(-c3ccc(Br)cc3)nc12	STAT1 activator 140 (no result: NF-kB expr up)
Cc1ccc2occ(/C=C/C(=O)c3ccccc3O)c(=O)c2c1	none
O=C(C1=C[C@H](C2CC2)C[C@H](OCCCCO)O1)N1CCOCC1	none (no result: STAT3 activator, STAT3 blocker)
Cc1ccc(C)c(NC(=S)N(Cc2ccc(Cl)cc2)Cc2ccc(C(=O)O)cc2)c1	none
CC(O)/C=C/c1ccc2ccccc2n1 (stereo not given)	none
Cc1ccccc1-c1nc(CN(Cc2c(C)nn(C)c2C)C2CC2)c(C)o1	none
Clc1cc(Cl)c(OCc2nc(-c3ccccn3)no2)cc1Cl	STAT1 activator 132, NF-kB expr up 5.2
O=C(CSCc1cccc(F)c1)NCc1ccccc1	STAT1 activator 133
O=C(NCCN1C(=O)C2C3C=CC(C3)C2C1=O)Nc1cccnc1 (stereo not given)	none
CC(O)C(O)C(O)C(O)/C=N/NC(=O)c1ccccc1 (stereo not given)	STAT1 activator 129
O=C(NC(Nc1nc2ccc([N+](=O)[O-])cc2s1)(C(F)(F)F)C(F)(F)F)c1cccnc1	STAT1 blocker 45.6, STAT3 blocker 70.7
COc1ccc(OC)c(NC(=O)c2ccc(CSc3nnc(C)s3)cc2)c1	none
Cc1ccc(CSc2nnc(-c3ccccn3)n2C)cc1	none
O=C(NCCCN1CCOCC1)c1cc(-c2cccs2)on1	NF-kB expr up 7.29
COc1ccccc1C/C(N)=N/OC(=O)c1ccc2c(c1)OCO2	none
BrC(=C\c1ccccc1)/C=N/N1CCN(c2ccccn2)CC1	none
COc1ccccc1N1CCN(Cc2ccc(O)c3ncccc23)CC1	NF-kB expr up 7.2
Cc1ccc2[nH]c3c(NCCN4CCOCC4)ncnc3c2c1	none
CCC(=O)Nc1cccc(-c2cnc3ccccc3n2)c1	STAT1 activator 129.2
CC1=CN2C(=N)/C(=C/c3ccc([N+](=O)[O-])o3)C(=O)N=C2S1	none
COCCn1c(=NC(=O)c2ccc(S(=O)(=O)N3CCc4ccccc4C3)cc2)sc2cc(S(N)(=O)=O)ccc21	STAT3 activator 135
C/C(=N\NC(=O)C(C)n1nc(C)c([N+](=O)[O-])c1C)c1ccccc1O (stereo not given)	none
CCc1nnc(NS(=O)(=O)c2ccc(N/C=C/C(=O)c3ccc(OC)cc3)cc2)s1	STAT1 activator 136
CC1=NN(c2ccccc2)C(=O)/C1=C/c1cccs1	none
O=C(Nc1ccc(N2CCCCCC2)cc1)c1ccccc1Cl	STAT1 activator 147, NF-kB expr up 4.7
